Rows were chosen to be rich in hits. Some 1.3% of all compounds tested hit in one or more screens of this group.
Tb hexokinase: Trypanosoma brucei hexokinase 1 inhibitors, primary screen, biochemical, G6PDH-coupled NADH absorbance, MLSCN library; recombinant TbHK1, G6PDH-coupled NADH A340; hexokinase 1 [Trypanosoma brucei]; actives 0.11% (n = 220,000); AID 1430, 2008; inhibition, % at 10 µM;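 active means inhibition of 50% or more in the single-dose primary screen; inactive means inhibition below 50%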
PfGluPho inh: PfG6PD enzyme inhibitors, primary screen, biochemical, fluorescence intensity, uHTS; PfGluPho enzyme, NADPH resazurin-diaphorase fluorescence; AID 504690, 2011; inhibition, % at 20 µM; glucose-6-phosphate dehydrogenase-6-phosphogluconolactonase (Plasmodium falciparum 3D7); actives 0.78% (n = 350,000);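 active means inhibition reaching at least a set limit at 20 µM in the primary screen, cut at about 59% in these data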;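 further: 0% = DMSO wells with substrate and 100% = DMSO wells lacking glucose-6-phosphate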
HKDC1 inhibitor: HKDC1 hexokinase inhibitors, primary screen, biochemical, fluorescence, uHTS. actives 0.16% (n = 340,000). recombinant HKDC1, G6PDH/diaphorase resazurin coupled fluorescence. Q2TB90. inhibition, % at 20 µM;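 active means inhibition above about 35% when tested at 20 µM, limit read from the data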;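 further: plate controls were DMSO wells with enzyme for no effect and DMSO wells lacking enzyme for full effect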
Target sequence (Q2TB90 whole entry, looked up): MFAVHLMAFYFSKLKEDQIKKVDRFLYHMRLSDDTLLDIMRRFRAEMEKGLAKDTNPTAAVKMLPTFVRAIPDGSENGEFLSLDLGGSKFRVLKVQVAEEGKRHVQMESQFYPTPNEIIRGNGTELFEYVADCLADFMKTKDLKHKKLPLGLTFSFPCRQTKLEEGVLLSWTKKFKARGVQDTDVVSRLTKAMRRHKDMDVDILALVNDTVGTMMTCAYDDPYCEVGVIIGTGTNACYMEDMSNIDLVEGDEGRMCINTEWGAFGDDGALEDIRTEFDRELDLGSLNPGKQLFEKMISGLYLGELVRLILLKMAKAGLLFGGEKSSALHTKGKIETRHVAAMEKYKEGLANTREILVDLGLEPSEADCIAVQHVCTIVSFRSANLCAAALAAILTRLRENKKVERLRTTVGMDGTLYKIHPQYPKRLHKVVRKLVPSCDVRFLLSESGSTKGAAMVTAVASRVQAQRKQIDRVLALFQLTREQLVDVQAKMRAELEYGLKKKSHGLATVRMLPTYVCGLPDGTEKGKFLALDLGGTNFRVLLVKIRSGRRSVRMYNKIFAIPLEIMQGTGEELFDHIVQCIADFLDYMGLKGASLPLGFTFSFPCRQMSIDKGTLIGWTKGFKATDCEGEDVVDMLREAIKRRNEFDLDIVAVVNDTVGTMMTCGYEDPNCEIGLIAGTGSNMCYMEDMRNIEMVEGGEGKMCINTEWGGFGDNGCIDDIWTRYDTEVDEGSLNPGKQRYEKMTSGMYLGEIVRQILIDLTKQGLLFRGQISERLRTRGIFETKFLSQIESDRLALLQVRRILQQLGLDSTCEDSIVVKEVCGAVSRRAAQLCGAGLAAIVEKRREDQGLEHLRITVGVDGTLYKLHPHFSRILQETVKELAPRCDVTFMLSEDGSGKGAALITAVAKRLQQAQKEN
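Material – in-house recombinant HK5 (HKDC1) enzyme · Quantity – HKDC1 at 5 µg/mL · Buffer or medium – pH 8.0 Tris buffer with 10 mM MgCl2 · Reagent – glucose with 1 mM ATP · Dosing – single 20 µM dose · Times – reaction time 90 min, room temperature, protected from light · Technique – resorufin fluorescence at 613 nm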
G6PDH counter: L. mesenteroides G6PDH inhibitors, counter-screen for G6PDH-coupled screening assays, biochemical, Leuconostoc mesenteroides enzyme; inhibition, % at 5 µM; glucose-6-phosphate dehydrogenase [Leuconostoc mesenteroides]; Purified L. mesenteroides G6PDH, diaphorase/resazurin coupled fluorescence, 45 min; actives 0.12% (n = 200,000); in the data active means inhibition above about 50%
Diaph inh CS: diaphorase inhibitors and chemical oxidizers, primary screen, counter-screen for diaphorase-coupled primary assays, biochemical, uHTS, resorufin fluorescence. diaphorase resazurin-to-resorufin fluorescence, NADH, 16 min; bacterial (C. kluyveri) enzyme, not human. inhibition, % at 20 µM. actives 0.69% (n = 190,000);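 active means primary screen inhibition at 20 µM above a set limit, cut at about 50% in these data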;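 further: plate controls were DMSO with full reaction for no effect and wells lacking NADH for full effect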
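Test system: Clostridium kluyveri diaphorase enzyme / Quantity: diaphorase at 0.14 U/mL in enzyme working solution / Incubation: 16-min room-temperature incubation before reading / Benchmarks: NADH-free wells as positive control, DMSO-only neutral wells / Signal: resorufin fluorescence 544/590 nm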
Diaphorase act: compounds boosting diaphorase resazurin reduction – biochemical, uHTS, resorufin fluorescence, counter-screen for diaphorase-coupled primary assays, primary screen | Diaphorase/resazurin coupled assay, 16 min; hits give high values; 1 = vehicle wells, 0 = NADH-free wells | activation factor at 20 µM | actives 0.005% (n = 190,000) | AID 1229, 2008;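 active means diaphorase activity raised at least twofold by the compound at 20 µM; inactive means activation factor below 2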
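Material: Clostridium kluyveri diaphorase, purified enzyme; Quantity: enzyme 0.07 U/mL final; Medium: HEPES pH 7.4 buffer with MgCl2 and Tween 20; Dosing: single compound dose of 20 µM, 1% DMSO final; Schedule: 16 min reaction at room temperature; Measured by: red resorufin fluorescence at 544/590 nm excitation/emission.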
PfG6PD confirm: PfG6PD inhibitors, hit retest, confirmation, biochemical, fluorescence intensity, single concentration | shares compounds with PfGluPho inh | recombinant PfGluPho, NADPH-diaphorase-resazurin fluorescence | inhibition, % at 20 µM | actives 34% (n = 2,400) | AID 504753, 2011;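 active means inhibition of at least 50% at 20 µM in any single replicate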;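 further: 0% = DMSO with substrate and 100% = DMSO lacking glucose-6-phosphate substrate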
Diaphorase 10uM: diaphorase inhibitors and chemical oxidizers, confirmation, counter-screen for P. falciparum G6PD inhibitor project, biochemical, fluorescence intensity, 10 µM NADPH. shares compounds with PfGluPho inh. diaphorase-coupled resazurin reduction, NADPH 10 uM. inhibition, % at 20 µM. actives 39% (n = 820). AID 504862, 2011;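 active means average inhibition reaching 50% or more with the compound at 20 µM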;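 further: resorufin red fluorescence formed as diaphorase reduces resazurin using NADPH; 0% = DMSO with enzyme and 100% = DMSO without enzyme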
Diaph ctr 30uM: diaphorase inhibitors and chemical oxidizers, confirmation, counter-screen for P. falciparum G6PD inhibitor project, biochemical, fluorescence intensity, 30 µM NADPH; inhibition, % at 20 µM; Diaphorase/resazurin coupled assay, resorufin fluorescence; AID 504863, 2011; shares compounds with PfGluPho inh; actives 29% (n = 820);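 active means inhibition averaging 50% or more, tested at 20 µM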;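 further: 0% = DMSO with enzyme and 100% = DMSO wells lacking diaphorase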
Numbers without * were called inactive; nt = no result shown.

SMILES	Tb hexokinase	PfGluPho inh	HKDC1 inhibitor	G6PDH counter	Diaph inh CS	Diaphorase act	PfG6PD confirm	others
CCOC(=O)c1sc(=S)n(-c2ccc(OC)cc2)c1C	-38	7	0	nt	nt	nt	nt
COc1ccc(C)cc1Nc1n[n+](-c2ccccc2)c(-c2c(OC)ccc3ccccc23)s1	nt	115*	9	nt	nt	nt	75*	Diaphorase 10uM=69*;Diaph ctr 30uM=50
COc1ccccc1C1CCN(C(=O)c2ccccc2)CC1	nt	-7	-2	nt	nt	nt	nt
O=C(CN1CCN(Cc2ccc3c(c2)OCO3)CC1)Nc1ccc2[nH]c(=O)[nH]c2c1	nt	-4	-3	nt	nt	nt	nt
O=C(Nc1nnc(COc2ccc(Br)cc2)s1)c1ccco1	-11	-19	9	nt	nt	nt	nt
CC1=C(C)C(=O)C(CCCCC#CCCCC#CCO)=C(C)C1=O	7	89*	30	57*	44	0.6	31
COc1ccccc1NS(=O)(=O)c1cc(NC(=S)NCCN2CCOCC2)ccc1N1CCOCC1	-8	66*	-7	2	4	1	40
Cc1cc(=O)[nH]c(N/N=C/c2c(C)nn(-c3ccccc3)c2Cl)n1	-28	86*	3	nt	nt	nt	78*	Diaphorase 10uM=-14;Diaph ctr 30uM=-11
CCCCCCCCC(=O)N/N=C/c1cccc(Br)c1	-3	81*	22	12	12	0.9	11
COc1ccccc1C=NN=C(NN=Cc1ccccc1OC)NN=Cc1ccccc1OC	nt	77*	-21	nt	nt	nt	29
Cc1cc(C(=O)Nc2ccc(Cl)cc2)c(C)n1-c1ccccc1	3	98*	3	nt	nt	nt	11
COc1ccccc1/C=N/NC(=O)CCSc1ccccc1	-10	63*	1	-4	0	1	72*	Diaphorase 10uM=65*;Diaph ctr 30uM=67*
Cc1ccc(Nc2n[nH]c(=S)s2)c(C)c1	nt	71*	nt	nt	nt	nt	14
O=C(Nc1sc2c(c1C(=O)O)CCCC2)c1cccc(Cl)c1	nt	62*	5	nt	nt	nt	38
O=C(CSc1nnc(SCc2ccc(Cl)cc2)s1)N/N=C/c1c[nH]c2ccccc12	-22	60*	13	6	25	0.8	33
CCOc1ccc2nc(SC3CC(=O)N(c4ccc(OC)cc4OC)C3=O)sc2c1 (stereo not given)	-10	-11	18	10	36	0.6	nt
Cc1ccc(CSCC(=O)N/N=C/c2sccc2C)cc1	-15	78*	-2	2	15	0.9	52*	Diaphorase 10uM=63*;Diaph ctr 30uM=54*
CCNC(=S)N1CCN(c2ccccn2)CC1	3	-30	-2	31	8	0.9	nt
COc1ccc(CN(C)C(=O)c2cc(-c3ccccc3)nc3ccc(C)cc23)c(OC)c1	nt	-7	nt	nt	nt	nt	nt
C=CCSc1nc2sc3c(c2c(=O)n1CC)CCc1ccccc1-3	-2	84*	-21	7	21	0.8	51*	Diaphorase 10uM=-16;Diaph ctr 30uM=-1
CCN1C(=S)N[C@@H](CCc2ccccc2)C(C(=O)OC)=C1C	nt	11	0	nt	nt	nt	nt
CCc1nnc(NC(=O)c2cccc(OC)c2)s1	0	62*	-3	4	9	0.9	42
CCN(CC)C(=O)c1sc2c(c1C)c(=O)n(-c1ccc(C)c(C)c1)c(=O)n2CC(=O)NCC1CCCO1 (stereo not given)	-6	-6	-4	-1	16	0.8	nt
COc1ccc(Cc2nnc(SCC(=O)Nc3c(C)cccc3C)[nH]c2=O)cc1	nt	-31	-4	nt	nt	nt	nt
Cc1ccc(C(=O)NCC(=O)NCC(=O)OCC(=O)c2ccc([N+](=O)[O-])cc2)cc1	32	63*	-5	-6	24	0.8	62*	Diaphorase 10uM=-9;Diaph ctr 30uM=0
SMILES	Tb hexokinase	PfGluPho inh	HKDC1 inhibitor	G6PDH counter	Diaph inh CS	Diaphorase act	PfG6PD confirm	others
O=C(Cn1nc(-c2ccccc2)c2ccccc2c1=O)Nc1ccc(F)cc1	-12	-6	-6	nt	nt	nt	nt
Cc1ccc(NC(=O)CS(=O)(=O)c2cn(C)c3ccccc23)c(C)c1	-8	16	1	nt	nt	nt	nt
CCN(C(=O)c1cnc(N2CCN(c3ncccn3)CC2)c2ccccc12)c1cccc(Cl)c1	-13	25	5	7	33	0.7	nt
Cc1ccc(O)c(NC(=O)CSc2n[nH]c(-c3ccccc3)n2)c1	nt	-5	7	nt	nt	nt	nt
CCCCC(=O)Nc1sc(C(=O)N(CC)CC)c(C)c1C(=O)OC	2	70*	-13	10	12	0.9	30
CN(C)/C=C1/Oc2c(ccc3ccccc23)C1=O	-9	2	7	3	32	0.7	nt
C/C(CCc1ccc2c(c1)OCO2)=N\NC(=O)c1ccccc1	-5	2	-5	2	10	0.9	nt
CSc1cnn(-c2ccccc2)c(=O)c1SC	-9	2	4	4	5	0.9	nt
CCOc1ccc(S(=O)(=O)NCc2ccccc2Cl)cc1C(N)=O	7	75*	1	9	-22	1.2	32
CC(=O)Oc1ccc2c(C)cc(=O)[nH]c2c1	-12	3	-1	18	24	0.8	nt
COc1ccc(N(C(=O)c2snc(C(N)=O)c2N)C(CC(C)C)C(=O)NCC2CCCO2)cc1 (stereo not given)	nt	6	-2	nt	nt	nt	nt
O=C(NCCN1CCOCC1)C1(C(F)(F)F)C/C(=C\Cc2ccccc2)CCCO1 (stereo not given)	nt	0	2	nt	nt	nt	nt
O=C(Nc1sc2c(c1C(=O)O)CCCC2)c1ccc(Cl)cc1	nt	124*	5	nt	nt	nt	77*	Diaphorase 10uM=73*;Diaph ctr 30uM=72*
O=C(CSCc1ccccc1)N/N=C/c1ccccc1OCc1ccccc1	5	63*	9	8	-4	1	-14
CC(C)n1cnc2c(NCc3ccccc3)cc(N[C@H](C)CO)cc21	nt	67*	20	nt	nt	nt	37

Screening results from PubChem.
